Assay results collected from several papers.
Lines come from different studies, so protocols differ.
Read-out: cell growth or viability

C=CC(=O)Nc1cccc(-c2snc3cc(-c4ccc(N)c(OC)c4)cnc23)c1 has a CC50 of 21 µM (Vero; resazurin).
For Cc1cc(C)cc([C@@H]2C[C@H]2C(=O)NC(C(=O)NC2CC2)c2ccc(C)c(C)c2)c1 (stereo partly drawn), the CC50 was roughly 10 µM (BHK-21; MTT; 24 h).
With C[C@H]1[C@H](OC(=O)CCC(=O)O)O[C@@H]2O[C@@]3(C)CC[C@H]4[C@H](C)CC[C@@H]1[C@@]24OO3 the CC50 was 29.2 µM (Vero; WST-1; 18 h).
For O=C(Nc1ncc([N+](=O)[O-])s1)c1cc(Cl)ccc1Cl, the CC50 was greater than 100 µM (BHK-21; MTT).
OCCCCCCC1COOC2(CCCCCCCCCCC2)OOC1 gave a CC50 of 3.4 µM (BHK-21; WST-1; 72 h).
Cc1cc(N)c2cc(NC(=O)Nc3ccc4nc(C)cc(N)c4c3)ccc2n1 has a CC50 of 49 µM (BHK-21; MTT; 42 h).
O=C(Nc1ncc([N+](=O)[O-])s1)c1ccco1 gave a CC50 of greater than 10 µM (BHK-21; MTT).
The CC50 of Nc1ccc(-c2ccc(Nc3cc(S(=O)(=O)O)c(N)c4c3C(=O)c3ccccc3C4=O)cc2)c(S(=O)(=O)O)c1 is reported as 177 µM (BHK-21; MTT; 42 h).
For CC(=O)c1cccc(NC(=O)C(=O)[C@H](CC(C)C)NC(=O)[C@H](CC(C)C)NC(=O)[C@H](CC(C)C)NC(=O)OCc2ccccc2)c1, the CC50 was 17.7 µM (Vero; ATP luminescence; 48 h).
With Clc1ccc(CCC(Cn2ccnc2)Sc2c(Cl)cccc2Cl)cc1 (stereo not drawn) the CC50 was 34.9 µM (Vero; WST-1; 18 h).
With O=C(NCc1ccc(Cl)cc1)C1CC1c1ccccc1 (stereo not drawn) the CC50 was greater than 100 µM (BHK-21; MTT).
The CC50 of COc1cc(Nc2ccnc3ccc(Br)cc23)cc(OC)c1OC is reported as 28.6 µM (Vero; resazurin).
